Published values from different studies.
Lines come from different studies, so protocols differ.
Target: Glycogen synthase kinase-3 alpha (GSK3A, Homo sapiens, UniProt P49840)

SMILES	effect on	action	method	cells	tested at	measurement	result
CCCCNc1ncc2c(-c3ccc(F)cc3)nn(C[C@H]3CC[C@H](N)CC3)c2n1	target engagement in cells	inhibitor	chemoproteomics	–	20 mM	inhibition	6%
Cc1sc(C(=O)NC2COC2)cc1-n1cc(NC(=O)Nc2c(F)cccc2Cl)cn1	enzyme activity	inhibitor	–	–	10 µM	remaining activity	128%
Cc1ccc(NC(=O)c2ccc(C)c(C(F)(F)F)c2)cc1C#Cc1nn(C2CCC(O)CC2)c2ncnc(N)c12 (stereo not shown)	cell-free assay	inhibitor	–	–	10 µM	remaining signal	79%
COc1cc2ncnc(Nc3ccc(F)c(Cl)c3)c2cc1OCCCN1CCOCC1	cell-free assay	–	–	–	0.5 µM	remaining signal	99.7%
Cc1cnc(NC2CCOCC2)nc1-n1cnc(C(=O)NC(CN)c2cc(F)cc(Cl)c2)c1 (stereo not shown)	enzyme activity	inhibitor	radiometric	–	1 µM	remaining activity	8%
O=C(O)[C@@H]1[C@@H](Cn2nnc3ccccc3c2=O)CC[C@H]1C(=O)c1ccc(OCCC2CCOCC2)cc1	cell-free assay	–	competition with immobilised ligand	–	1 µM	remaining binding	93%
O=C(Nc1cnn(-c2csc(C(=O)NC3COC3)c2)c1)Nc1ccccc1Cl	enzyme activity	inhibitor	–	–	5 µM	remaining activity	97.4%
Nc1c(C(=O)NCc2ccc(C(=O)NCCCC3CCCCC3)cc2)cnn1-c1ccccc1	cell-free assay	–	competition with immobilised ligand	–	0.1 µM	remaining binding	100%
O=C1Cc2c([nH]c3ccc([N+](=O)[O-])cc23)-c2ccccc2N1	cell-free assay	–	–	–	0.5 µM	remaining signal	0.971%
CS(=O)(=O)N1CCCC(NC(=O)[C@H](CCC2CCCCC2)NC(=O)c2ccc(CNc3ncnc4c3nnn4-c3ccccc3)cc2)C1 (stereo partly shown)	cell-free assay	–	competition with immobilised ligand	–	0.1 µM	remaining binding	100%
CC(C)(C)c1nc(-c2cccc(NS(=O)(=O)c3c(F)cccc3F)c2F)c(-c2ccnc(N)n2)s1	enzyme activity	inhibitor	radiometric	–	1 µM	remaining activity	97%
COc1cc(Cl)c(C(=O)N[C@@H](CN[C@H]2CC[C@@H](N)CC2)Cc2ccc(C#N)cc2)cc1-c1ccc(CN[C@H](C)c2ccc(C)cc2)o1	enzyme activity	inhibitor	–	–	1 µM	remaining activity	106%
Cc1c(NC(=O)c2cc(C(N)=O)nc3cc(F)ccc23)c(C(F)(F)F)nn1Cc1ccc(C(C)(C)C)cc1	cell-free assay	–	competition with immobilised ligand	–	1 µM	remaining binding	98%
CCCOc1ccc(OC)c(F)c1C(=O)c1ccc(C(=O)N[C@@H]2CNC[C@H]2NC(=O)c2ccc3[nH]ncc3c2)cc1	enzyme activity	inhibitor	–	–	10 µM	remaining activity	89%
Cc1ccc(NC(=O)c2ccc(CN3CCN(C)CC3)cc2)cc1Nc1nccc(-c2cccnc2)n1	enzyme activity	inhibitor	–	–	0.5 µM	activity vs control	100%
O=C(NCc1ncc(C(F)(F)F)cc1Cl)c1ccc2c(c1)C1(CCS(=O)(=O)CC1)[C@@H](C1CC1)N2S(=O)(=O)c1ccc(F)cc1	cell-free assay	–	competition with immobilised ligand	–	1 µM	remaining binding	100%
Cc1ccc(Nc2nccc(N(C)c3ccc4c(C)n(C)nc4c3)n2)cc1S(N)(=O)=O	enzyme activity	inhibitor	–	–	10 µM	inhibition	48%
CNc1cc(Oc2cc(C(=O)Nc3cc(N4CCN(C)CC4)cc(C(F)(F)F)c3)ccc2C)ncn1	target engagement in cells	inhibitor	chemoproteomics	Huh-7	1 µM	inhibition	-23.9%
Cn1cnc(Br)c1C1=CN(c2ncnc3[nH]cnc23)CCS1	enzyme activity	inhibitor	radiometric	–	2 µM	inhibition	84.1%
COc1cc2ncnc(Nc3ccc(Oc4ccccc4)cc3C)c2cc1OC	enzyme activity	inhibitor	–	–	1 µM	inhibition	4%
Nc1nc(Nc2ccc(S(N)(=O)=O)cc2)sc1C(=O)c1ccccc1[N+](=O)[O-]	enzyme activity	inhibitor	–	–	0.1 µM	inhibition	73 to 75%
Cc1ccc(C(=O)NCc2ccsc2)cc1C#Cc1cn(C(C)C)c2ncnc(N)c12	enzyme activity	inhibitor	–	–	1 µM	activity vs control	91%
CO[C@@H](C)c1c(Nc2ccc([C@@H](N(C)C(=O)C3CCS(=O)(=O)CC3)C(F)(F)F)cc2)cnc2cc(Cl)nn12	cell-free assay	–	competition with immobilised ligand	–	1 µM	remaining binding	94%
CCN(CC)CCNC(=O)c1c(C)[nH]c(/C=C2\C(=O)Nc3ccc(F)cc32)c1C	enzyme activity	inhibitor	–	–	0.3 µM	inhibition	2%
Cc1cc(-n2nc(Cc3cc(F)cc(C(F)(F)F)c3)nc2C)ccc1C(N)=O	cell-free assay	–	competition with immobilised ligand	–	1 µM	remaining binding	97%
CC(C)(O)[C@H]1CC[C@H](Nc2ccc3ncc(-c4cccc(C(F)(F)F)c4)n3n2)CC1	enzyme activity	inhibitor	–	–	1 µM	remaining activity	90%
CN([C@@H]1CCc2c(CC(=O)O)c3cc(S(C)(=O)=O)ccc3n2C1)S(=O)(=O)c1ccc(F)cc1	cell-free assay	–	competition with immobilised ligand	–	1 µM	remaining binding	100%
CC/C(=N\NC(=O)NCc1cccc(O)c1)c1ccc(O)c(C)c1O	enzyme activity	inhibitor	–	–	0.1 µM	inhibition	2.8%
